MrgX1 agonist = activates human MrgX1 receptor signaling | MrgX1-HEK293 cells, Fluo-4 calcium fluorescence, agonist mode; hits give high values | B-score at 10 µM | hit rate 0.44% among 310,000;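 active = calcium response B-score plate-corrected fluorescence ratio at least 3 library SD, with starting fluorescence B-score inside 5 SD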
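Material: HEK293 cells stably expressing human MrgX1 receptor | Quantity: 15,000 cells per well | Times: Cells plated overnight, dye loaded 0.5 h 37 °C, 0.5 h room temperature | Measured by: Kinetic Fluo-4 NW fluorescence of intracellular calcium | Control set: Positive and negative controls per plate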
MrgX1 allo act = allosterically activates human MrgX1 receptor signaling; MrgX1-HEK293, Fluo-4 calcium flux, FDSS; hits give high values; B-score at 10 µM; AID 588675; hit rate 0.63% among 310,000;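 active = plate-corrected calcium response at least 3 library SD above typical, normal starting fluorescence, not activating the receptor alone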;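 note: compound read alongside a low EC10 to EC30 dose of BAM8-22 agonist; peak minus trough fluorescence over baseline measured at the second addition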
RGS4 act = potentiators or activators of RGS4 | hit rate 0.92% among 310,000 | HEK293 M3R/inducible RGS4, carbachol calcium flux Fluo4; hits give low values | B-score at 10 µM | AID 463111;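 active = B-score of the integrated calcium signal more than 4 SD below the library mean, with starting fluorescence not abnormally high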;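 note: negative B-score means reduced calcium response which marks RGS4 activation or potentiation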
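Also added: carbachol at ECmax as muscarinic agonist stimulus; Assay system: HEK293 cells with stable M3R and inducible RGS4; Timing: overnight RGS4 induction, 30 min dye load 37 °C, 20 min compound RT; Measured by: Fluo4-AM (2 µM) calcium-flux fluorescence, kinetic read.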
MrgX1 antag = antagonists of human MrgX1 receptor | Q96LB2 | MRGX1-HEK293 calcium flux, Fluo-4, BAM8-22 antagonism; hits give low values | B-score at 10 µM | hit rate 1.3% among 310,000 | AID 588676;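 active = calcium-response B-score plate-corrected more than 3 library SD below zero, starting fluorescence within 5 deviations, no agonist response on first addition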;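 note: peak minus trough fluorescence over baseline after final BAM8-22 challenge near maximal dose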
RGS4 inh = human RGS4 inhibition; P49798; HEK293 M3R/RGS4 inducible, Fluo-4 calcium flux; hits give high values; triggered by carbachol at its EC20; B-score at 10 µM; hit rate 0.45% among 310,000; AID 463165;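 active = B-score, a plate-corrected calcium signal, over three deviations above library mean, with baseline fluorescence within five deviations of library mean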;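 note: RGS4 expression induced by doxycycline in cells with stable M3 receptor; B-score is computed from the integrated fluorescence ratio over baseline after carbachol; higher B-score means a larger calcium signal and so more RGS4 inhibition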
Target sequence (P49798 whole entry, looked up): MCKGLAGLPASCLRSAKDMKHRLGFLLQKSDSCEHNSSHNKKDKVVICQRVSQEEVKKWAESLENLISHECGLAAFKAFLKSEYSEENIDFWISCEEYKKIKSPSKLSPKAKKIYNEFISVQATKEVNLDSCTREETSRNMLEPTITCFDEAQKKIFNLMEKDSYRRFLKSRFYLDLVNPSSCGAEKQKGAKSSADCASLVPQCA
The depositor's hits bear a star; i = inactive. Most compounds without a hit are left out; they make up all but 3.5% or so of the library.

SMILES | MrgX1 agonist | MrgX1 allo act | RGS4 act | MrgX1 antag | RGS4 inh
CCOC(=O)SC1=N/C(=C\c2ccc(N(C)C)cc2)C(=O)S1 | i | 7.8* | i | i | i
Cc1ccc(/C=C/C(=O)O)cc1S(=O)(=O)NCc1cccnc1 | i | i | i | i | i
OCCn1c(C(F)(F)F)nc2ccccc21 | i | i | i | i | i
CN1CCN(c2ccc(NC(=O)CSc3nnnn3-c3ccccc3F)cc2)CC1 | i | i | i | i | i
Cc1ccc(C)c(N(CC(=O)N2CCCCCC2)S(C)(=O)=O)c1 | i | i | i | i | i
CC1(C)CC(c2nc(-c3ccc(Cl)cc3)cs2)CCS1 (centres undefined) | i | 8.7* | i | i | i
COc1ccc(CN(C)Cc2cc(=O)oc3cc(C)c(C(C)C)cc23)cc1OC | i | i | -7.1* | i | i
COc1ccc(OC)c2sc(N(CCCN(C)C)C(=O)c3ccc(S(=O)(=O)N4CCc5ccccc5C4)cc3)nc12 | i | i | -10* | -6.1* | i
COc1ccc(OCCC(=O)OCC(=O)Nc2cccc(S(=O)(=O)N3CCOCC3)c2)cc1 | i | i | i | i | i
O=C1NN(c2ccccc2)C(=O)/C1=C/c1cccs1 | 43* | i | i | i | i
CC(C)NS(=O)(=O)c1ccc(OCC(=O)N2CCc3ccccc3C2)cc1 | i | i | i | i | i
COc1ccccc1N1CCN(C(=O)c2ccc3c(=O)n(Cc4ccco4)c(=S)[nH]c3c2)CC1 | i | i | i | i | i
O=C(NCc1ccco1)C(c1ccccc1F)N(Cc1cccnc1)C(=O)Cn1nnc2ccccc21 (centres undefined) | i | i | i | i | i
Cc1ccc(/C=C2/Sc3ccccc3N(CC(=O)NCCCOC(C)C)C2=O)cc1 | i | i | i | -4.8* | i
CC(=O)Nc1ccc2c(c1)CCCC2 | i | i | i | i | i
Cc1cc(C(=O)N/N=C/C=C/c2ccc(Br)cc2)n[nH]1 | i | i | i | -5.6* | i
O=C(COc1ccccc1F)NCc1ccc(-n2cccc2)cc1 | i | i | i | i | i
CCC(=O)Nc1cccc(C(=O)/C=C/c2ccccc2)c1 | 35* | i | i | i | i
Cc1nn(-c2ccccc2)c(Cl)c1C(=O)N1CCN(c2ncnc3c2cnn3-c2ccccc2)CC1 | i | i | i | -7.6* | i
O=C(OCc1cccc([N+](=O)[O-])c1)c1ccc2ccccc2n1 | i | 12* | i | i | i
Cc1ccc(Oc2nsnc2N2CCOCC2)cc1 | i | i | i | i | i
Cc1ccc(C2=NOC(=O)/C2=C\c2ccccc2)cc1 | i | i | i | i | i
CC1(C)Cc2cccc(Oc3cc(NN4CCCCC4)c([N+](=O)[O-])cc3[N+](=O)[O-])c2O1 | i | i | i | i | i
CCC(C)(C)NC(=O)C(c1ccc(OC)cc1)N(C(=O)CCC(=O)Nc1cc(C)on1)c1cccc(OC)c1 (centres undefined) | i | i | i | i | i
O=C(COC(=O)/C=C/c1cccs1)NC(=O)Cc1ccccc1 | i | i | i | i | i
SMILES | MrgX1 agonist | MrgX1 allo act | RGS4 act | MrgX1 antag | RGS4 inh
O=C(Cc1cccs1)NNC(=S)NC(=O)c1ccccc1 | 43* | i | i | i | i
O=C(N/N=C/c1cccn1-c1ccc(O)cc1)c1cccc2ccccc12 | i | i | i | i | i
Cc1cccnc1Nc1nc(-c2ccc(O)cc2)cs1 | i | i | i | i | i
O=C(O)c1cc(-c2cccs2)nn1-c1ccc(F)cc1 | i | i | i | i | i
CC1=NN(C(=O)COc2cc(C)ccc2C(C)C)C(O)(c2ccccc2)C1 (centres undefined) | i | 8* | i | i | i
CCC(C)(C)c1ccc(OCCCC[n+]2cccc(C)c2C)c(C(C)(C)CC)c1 | i | i | i | -5.3* | i

From PubChem
